Experimental data published in ChEMBL document CHEMBL4480366, “Rationally synthesized coumarin based pyrazolines ameliorate carrageenan induced inflammation through COX-2/pro-inflammatory cytokine inhibition” (Medchemcomm, 2019).
Values belong to the compound of their own block, whether it stands above or below them. Active and inactive are the calls of the source. No cut-off for these calls is given here.

Tests used:
Erythrocyte [1] = assay: Anti-inflammatory activity in human erythrocytes assessed as inhibition of heat-induced hemolysis; assay type: functional, cell-based
[2] = molecular target: T1, Prostaglandin G/H synthase 2 (Ovis aries, UniProt P79208); assay: Inhibition of ovine COX2 using arachidonic acid as substrate preincubated for 10 mins followed by substrate addition and measured after 2 mins by ELISA
T1 sequence (P79208 whole entry): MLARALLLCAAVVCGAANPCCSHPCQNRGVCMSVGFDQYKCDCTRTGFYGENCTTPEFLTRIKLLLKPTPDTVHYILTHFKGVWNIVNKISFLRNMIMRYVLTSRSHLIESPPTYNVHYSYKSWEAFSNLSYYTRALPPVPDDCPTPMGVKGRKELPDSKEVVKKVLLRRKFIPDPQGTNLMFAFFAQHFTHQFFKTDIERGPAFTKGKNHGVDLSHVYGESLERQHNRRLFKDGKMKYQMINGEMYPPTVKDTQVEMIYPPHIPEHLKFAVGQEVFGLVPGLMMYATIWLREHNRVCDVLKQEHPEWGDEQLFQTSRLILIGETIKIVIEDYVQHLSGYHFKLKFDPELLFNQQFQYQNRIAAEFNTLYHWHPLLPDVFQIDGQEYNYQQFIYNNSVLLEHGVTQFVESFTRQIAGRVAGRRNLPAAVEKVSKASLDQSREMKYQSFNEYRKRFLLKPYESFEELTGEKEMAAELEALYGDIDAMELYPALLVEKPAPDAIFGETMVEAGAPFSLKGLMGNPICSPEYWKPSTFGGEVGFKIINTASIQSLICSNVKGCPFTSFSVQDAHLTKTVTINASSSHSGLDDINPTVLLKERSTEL
Summary of the method: (§1)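 The enzyme, heme and test compound (dissolved in DMSO) were preincubated for 10 min at 37 °C in 0.1 M Tris-HCl, pH 8, with 5 mM EDTA and 2 mM phenol. Arachidonic acid was added to 100 µM final. The reaction was stopped after 2 min with 1 M HCl, then reduced with saturated SnCl2 for 5 min at RT. PGF2α was quantified by EIA (18 h RT, Ellman's reagent 60 min, 410 nm).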

[3] = In-vitro anti-inflammatory activity assessed as inhibition of heat-induced albumin (unknown origin) denaturation
Erythrocyte [4] = assay: Anti-inflammatory activity in human erythrocytes assessed as inhibition of hypotonicity-induced hemolysis at 10 to 100 ug/ml relative to control; assay type: functional, cell-based
[5] = molecular target: T2, Prostaglandin G/H synthase 1 (Ovis aries, UniProt P05979); assay: Inhibition of ovine COX1 using arachidonic acid as substrate preincubated for 10 mins followed by substrate addition and measured after 2 mins by ELISA; summary of the method: as §1
T2 sequence (P05979 whole entry): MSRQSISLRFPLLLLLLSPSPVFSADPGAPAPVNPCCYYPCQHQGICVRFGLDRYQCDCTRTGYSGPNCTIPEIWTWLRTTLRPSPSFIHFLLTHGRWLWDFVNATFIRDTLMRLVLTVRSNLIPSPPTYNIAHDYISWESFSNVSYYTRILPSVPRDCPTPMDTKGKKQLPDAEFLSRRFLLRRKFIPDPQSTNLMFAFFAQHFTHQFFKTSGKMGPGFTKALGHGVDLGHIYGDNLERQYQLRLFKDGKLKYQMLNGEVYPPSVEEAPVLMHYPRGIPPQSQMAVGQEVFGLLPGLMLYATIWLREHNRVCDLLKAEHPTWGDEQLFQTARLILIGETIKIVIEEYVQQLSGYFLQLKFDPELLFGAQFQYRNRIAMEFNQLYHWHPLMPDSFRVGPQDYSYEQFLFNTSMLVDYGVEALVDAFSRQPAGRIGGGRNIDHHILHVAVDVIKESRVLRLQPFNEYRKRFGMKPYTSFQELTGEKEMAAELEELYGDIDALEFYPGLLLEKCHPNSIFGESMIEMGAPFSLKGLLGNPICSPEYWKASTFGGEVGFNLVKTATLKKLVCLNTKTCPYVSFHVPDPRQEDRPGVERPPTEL

[6] = Inhibition of soyabean 5-LOX after 5 mins by spectrophotometric analysis; set-up: species or system Glycine max
[7] = Hepatotoxicity in Wistar rat assessed as effect on liver at 2000 mg/kg, po administered as as single dose observed continuously during first 4 hrs followed by periodic monitoring for 24 hrs and subsequent observations at once or twice daily for 14 days by hematoxylin and eosin staining-based assay; assay type: toxicity, organism-based; conditions: in vivo
Rattus norvegicus [8] = assay: Anti-inflammatory activity Wistar rat assessed as reduction in TNF-alpha production at 25 mg/kg, ip pretreated 30 mins prior to carrageenan-induction and measured after 24 hrs post induction by immunoassay; assay type: functional, organism-based
Summary of the method: (§2)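 Male Wistar rats, 4–6 weeks old and weighing 150–200 g, were housed four per cage at 22–24 °C with standard food and water.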

[9] = Acute toxicity in Wistar rat assessed as induction of behavioural changes at 50 to 2000 mg/kg, po administered as as single dose observed continuously during first 4 hrs followed by periodic monitoring for 24 hrs and subsequent observations at once or twice daily for 14 days; conditions: in vivo
[10] = Cardiotoxicity in Wistar rat assessed as effect on myocardium at 2000 mg/kg, po administered as as single dose observed continuously during first 4 hrs followed by periodic monitoring for 24 hrs and subsequent observations at once or twice daily for 14 days by hematoxylin and eosin staining-based assay; assay type: toxicity, organism-based; conditions: in vivo
Rattus norvegicus [11] = assay: Anti-inflammatory activity Wistar rat assessed as reduction in IL-1beta production at 25 mg/kg, ip pretreated 30 mins prior to carrageenan-induction and measured after 24 hrs post induction by immunoassay; assay type: functional, organism-based; summary of the method: as §2
Rattus norvegicus [12] = assay: Anti-inflammatory activity Wistar rat assessed as inhibition of carrageenan-induced paw edema at 25 to 50 mg/kg pretreated 30 mins prior to carrageenan-induction and measured after 0.5 to 24 hrs by plethysmography; assay type: functional, organism-based; conditions: TDE = time-dependent effect; summary of the method: as §2
Erythrocyte [13] = assay: Anti-inflammatory activity in human erythrocytes assessed as inhibition of heat-induced hemolysis at 50 ug/ml relative to control; assay type: functional
Rattus norvegicus [14] = assay: Anti-inflammatory activity Wistar rat assessed as reduction in IL-6 production at 25 mg/kg, ip pretreated 30 mins prior to carrageenan-induction and measured after 24 hrs post induction by immunoassay; assay type: functional, organism-based; summary of the method: as §2
[15] = In-vitro anti-inflammatory activity assessed as inhibition of heat-induced albumin (unknown origin) denaturation at 100 ug/ml
[16] = Acute toxicity in Wistar rat assessed as induction of behavioural changes at 50 mg/kg, po administered as as single dose observed continuously during first 4 hrs followed by periodic monitoring for 24 hrs and subsequent observations at once or twice daily for 14 days; assay type: organism-based; conditions: in vivo
Summary of the method: (§3)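 Rats of either sex were used, per OECD guidelines, housed four per cage at 22–24 °C with standard food and water. They were fasted 4 h before and 2 h after dosing. Compounds were given as a single oral dose, with an untreated control group. Animals were watched continuously for the first 4 h, then periodically to 24 h, then once or twice daily for 14 days.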

Rattus norvegicus [17] = assay: Analgesic activity in Wistar rat assessed as reduction in acetic acid-induced abnormal writhing administered intraperitoneally 30 mins after substance P injection followed by acetic acid induction after 30 mins; assay type: functional, organism-based; summary of the method: as §2
Erythrocyte [18] = assay: Anti-inflammatory activity in human erythrocytes assessed as inhibition of hypotonicity-induced hemolysis at 100 ug/ml relative to control; assay type: functional
Erythrocyte [19] = assay: Anti-inflammatory activity in human erythrocytes assessed as inhibition of hypotonicity-induced hemolysis at 50 ug/ml relative to control; assay type: functional
Erythrocyte [20] = assay: Anti-inflammatory activity in human erythrocytes assessed as inhibition of heat-induced hemolysis at 25 ug/ml relative to control; assay type: functional
[21] = Renal toxicity in Wistar rat assessed as effect on kidney at 2000 mg/kg, po administered as as single dose observed continuously during first 4 hrs followed by periodic monitoring for 24 hrs and subsequent observations at once or twice daily for 14 days by hematoxylin and eosin staining-based assay; assay type: organism-based; conditions: in vivo
[22] = Acute toxicity in Wistar rat assessed as induction of sneezing at 300 to 2000 mg/kg, po administered as as single dose observed continuously during 1 to 4 hrs; assay type: organism-based; conditions: in vivo; summary of the method: as §3
[23] = Acute toxicity in Wistar rat assessed as induction of irritation at 300 to 2000 mg/kg, po administered as as single dose observed continuously during 1 to 4 hrs; assay type: organism-based; conditions: in vivo; summary of the method: as §3
Erythrocyte [24] = assay: Anti-inflammatory activity in human erythrocytes assessed as inhibition of hypotonicity-induced hemolysis at 10 ug/ml relative to control; assay type: functional
[25] = Acute toxicity in Wistar rat assessed as induction of itching at 300 to 2000 mg/kg, po administered as as single dose observed continuously during 1 to 4 hrs; assay type: organism-based; conditions: in vivo; summary of the method: as §3
Rattus norvegicus [26] = assay: Anti-inflammatory activity Wistar rat assessed as inhibition of carrageenan-induced paw edema at 25 to 50 mg/kg pretreated 30 mins prior to carrageenan-induction and measured after 24 hrs by plethysmography; assay type: functional; summary of the method: as §2
Erythrocyte [27] = assay: Anti-inflammatory activity in human erythrocytes assessed as inhibition of heat-induced hemolysis at 10 ug/ml relative to control; assay type: functional
Erythrocyte [28] = assay: Anti-inflammatory activity in human erythrocytes assessed as inhibition of heat-induced hemolysis at 100 ug/ml relative to control; assay type: functional
Erythrocyte [29] = assay: Anti-inflammatory activity in human erythrocytes assessed as inhibition of hypotonicity-induced hemolysis at 25 ug/ml relative to control; assay type: functional
Rattus norvegicus [30] = assay: Analgesic activity in Wistar rat assessed as reduction in acetic acid-induced abnormal writhing administered intraperitoneally 1 hr prior to acetic acid induction relative to control; assay type: functional; set-up: scale not given: the % may be the effect or the level left; summary of the method: as §2

SMILES: COc1cc(C2CC(c3cc4ccccc4oc3=O)=NN2C(C)=O)cc(OC)c1OC (stereo not drawn)
- Activity (Erythrocyte [1]): Dose-dependent effect
- IC50 [2]: 4.35 µM
- inhibition [3]: Dose-dependent effect
- Activity (Erythrocyte [4]): Active
- IC50 [5]: > 30 µM

SMILES: CC(=O)N1N=C(c2cc3ccccc3oc2=O)CC1c1ccc(Cl)cc1 (stereo not drawn)
- Activity (Erythrocyte [1]): Dose-dependent effect
- inhibition [3]: Dose-dependent effect
- Activity (Erythrocyte [4]): Active

SMILES: CC(=O)N1N=C(c2cc3ccccc3oc2=O)CC1c1ccccc1 (stereo not drawn)
- Activity (Erythrocyte [1]): Dose-dependent effect
- inhibition [3]: Dose-dependent effect
- Activity (Erythrocyte [4]): Active

SMILES: COc1ccc(C2CC(c3cc4ccccc4oc3=O)=NN2C(C)=O)cc1 (stereo not drawn)
- IC50 [6]: 12 µM
- Activity [7]: Non-Toxic
- Activity (Rattus norvegicus [8]): Active
- Activity [9]: Non-Toxic
- Activity [10]: Non-Toxic
- Activity (Rattus norvegicus [11]): Active
- inhibition (Rattus norvegicus [12]): Tde
- Activity (Erythrocyte [1]): Dose-dependent effect
- inhibition at 50 µg/mL (Erythrocyte [13]): 67%
- Activity (Rattus norvegicus [14]): Active
- IC50 [2]: 0.41 µM
- inhibition [15]: 70%
- Activity [16]: Non-Toxic
- inhibition [3]: Dose-dependent effect
- Activity (Rattus norvegicus [17]): inactive
- inhibition at 100 µg/mL (Erythrocyte [18]): 68%
- inhibition at 50 µg/mL (Erythrocyte [19]): 67%
- inhibition at 25 µg/mL (Erythrocyte [20]): 63%
- Activity [21]: Non-Toxic
- Activity [22]: Toxic
- Activity [23]: Toxic
- inhibition at 10 µg/mL (Erythrocyte [24]): 62%
- Activity [25]: Toxic
- inhibition (INH) (Rattus norvegicus [26]): 67.39%
- Activity (Erythrocyte [4]): Active
- inhibition at 10 µg/mL (Erythrocyte [27]): 60%
- IC50 [5]: 22.4 µM
- inhibition at 100 µg/mL (Erythrocyte [28]): 69%
- inhibition at 25 µg/mL (Erythrocyte [29]): 63%
- Activity (Rattus norvegicus [30]): 70.5%

SMILES: CC(=O)N1N=C(c2cc3ccccc3oc2=O)CC1c1ccc([N+](=O)[O-])cc1 (stereo not drawn)
- Activity (Rattus norvegicus [8]): Active
- Activity (Rattus norvegicus [11]): Active
- inhibition (Rattus norvegicus [12]): Tde
- Activity (Erythrocyte [1]): Dose-dependent effect
- Activity (Rattus norvegicus [14]): Active
- IC50 [2]: 1.79 µM
- inhibition [3]: Dose-dependent effect
- inhibition (INH) (Rattus norvegicus [26]): 52.17%
- Activity (Erythrocyte [4]): Active
- IC50 [5]: 16.2 µM

The next lines start with results.

- IC50 [2]: 4.37 µM
- IC50 [5]: > 30 µM
SMILES: COc1ccccc1C1CC(c2cc3ccccc3oc2=O)=NN1C(C)=O (stereo not drawn)
- Activity (Erythrocyte [1]): Dose-dependent effect
- inhibition [3]: Dose-dependent effect
- Activity (Erythrocyte [4]): Active

- IC50 [2]: 0.23 µM
- IC50 [5]: > 30 µM
SMILES: Cc1ccc(-c2ncc(Cl)cc2-c2ccc(S(C)(=O)=O)cc2)cn1 [ETORICOXIB]
- inhibition at 50 µg/mL (Erythrocyte [13]): 78%
- inhibition at 100 µg/mL (Erythrocyte [18]): 69%
- inhibition at 50 µg/mL (Erythrocyte [19]): 66%
- inhibition at 25 µg/mL (Erythrocyte [20]): 73%
- inhibition at 10 µg/mL (Erythrocyte [24]): 52%
- inhibition (Rattus norvegicus [26]): Active
- inhibition at 10 µg/mL (Erythrocyte [27]): 65%
- inhibition at 100 µg/mL (Erythrocyte [28]): 76%
- inhibition at 25 µg/mL (Erythrocyte [29]): 62%
- Activity (Rattus norvegicus [30]): 57.6%

- IC50 [2]: 2.39 µM
- IC50 [5]: 20 µM
SMILES: CC(=O)N1N=C(c2cc3ccccc3oc2=O)CC1c1ccc(O)cc1 (stereo not drawn)
- Activity (Rattus norvegicus [8]): Active
- Activity (Rattus norvegicus [11]): Active
- inhibition (Rattus norvegicus [12]): Tde
- Activity (Erythrocyte [1]): Dose-dependent effect
- Activity (Rattus norvegicus [14]): Active
- inhibition [3]: Dose-dependent effect
- inhibition (INH) (Rattus norvegicus [26]): 55.43%
- Activity (Erythrocyte [4]): Active
